Data on 14 compounds can be found in ChEMBL document CHEMBL1157506, “Synthesis and pharmacological characterization of chiral pyrrolidinylfuran derivatives: the discovery of new functionally selective muscarinic agonists” (J Med Chem, 2008).

What is called Ki is a dissociation constant, usually derived from enzyme kinetics or from competition with a known ligand. As a reminder, the pKb is −log10 of the Kb, conventionally taken in molar units.

For test [1], the target named is T1, Muscarinic acetylcholine receptor M4 (Homo sapiens, UniProt P08173).
T1 sequence (P08173 whole entry): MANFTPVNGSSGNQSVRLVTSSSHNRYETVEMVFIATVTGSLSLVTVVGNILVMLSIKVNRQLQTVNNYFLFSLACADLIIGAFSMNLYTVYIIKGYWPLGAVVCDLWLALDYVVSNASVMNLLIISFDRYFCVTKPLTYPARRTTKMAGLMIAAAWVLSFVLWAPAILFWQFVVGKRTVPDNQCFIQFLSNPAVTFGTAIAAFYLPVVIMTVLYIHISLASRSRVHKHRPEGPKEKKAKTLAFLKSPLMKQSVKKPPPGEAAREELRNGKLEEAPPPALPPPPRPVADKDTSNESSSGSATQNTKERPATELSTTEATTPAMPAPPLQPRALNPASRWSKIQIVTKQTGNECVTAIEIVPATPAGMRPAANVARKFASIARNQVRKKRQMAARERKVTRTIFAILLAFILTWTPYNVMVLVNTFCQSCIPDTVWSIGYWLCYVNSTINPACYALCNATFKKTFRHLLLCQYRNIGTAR
Briefly: Displacement of [3H]NMS from human muscarinic M4 receptor expressed in CHO cells by liquid scintillation counter. The test is classed as cell-based. The method, boiled down: (§1)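 Membrane protein was 70 µg/mL for hm2, 50 µg/mL for hm4 and 25 µg/mL for hm5. Incubation was 120 min at room temperature in 25 mM sodium phosphate with 5 mM MgCl2, pH 7.4. GF/C filtration and scintillation counting followed; duplicates.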

For test [2], the target named is Muscarinic acetylcholine receptor M3 (Homo sapiens, UniProt P20309). Briefly: Displacement of [3H]NMS from human muscarinic M3 receptor expressed in CHO cells by liquid scintillation counter. The test is classed as cell-based. Background: Displacement assays read how much labelled ligand stays bound in the presence of the test substance.
A short description of test [3]: Antagonist activity at muscarinic M1/M4 receptor in New Zealanda white rabbit vas deferens assessed as effect on isometric tissue contraction. The test is classed as functional, Oryctolagus cuniculus. The method in brief:
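Rabbit vas deferens bathed at 30 °C with 10^-6 M yohimbine and 10^-8 M tripitramine to block α2-adrenoceptors and M2 receptors. Electrically stimulated with square-wave pulses (0.1 ms, 2 Hz, 10-15 V) and equilibrated 1 h. Isometric contractions recorded during a cumulative dose-response curve to McN-A-343. Responses are expressed as % of maximal control-curve response, with parallel reference-agonist-only tissues run.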

Test [4] is described as follows: Agonist activity at muscarinic M3 receptor in guinea pig ileum assessed as effect on tissue tension changes. The test is classed as functional, Cavia porcellus. The method, boiled down: (§2)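 Ileum tension changes recorded isotonically after 30 min equilibration. APE curves were run at 30 min intervals; the first was discarded and the second was taken as control. Cumulative agonist curves followed, with responses expressed as % of the control maximum. Parallel reference-only tissues served as sensitivity checks.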

The species named for test [5] is Cavia porcellus. Kind of test: Intrinsic activity at muscarinic M2 receptor in guinea pig atrium assessed as effect on inotropic activity relative to control. The test is classed as tissue-based. As to conditions: Cardiac atrium. The method, boiled down:
(§3)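 Left atria in PSS at 30 °C, paced via platinum electrodes (1 ms, 1 Hz, 5-10 V). Inotropic force recorded isometrically after 2 h equilibration. A cumulative APE reference curve was obtained, then cumulative agonist curves. Responses are expressed as % of the control maximal response.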

The target of test [6] is T2, Muscarinic acetylcholine receptor M1 (Homo sapiens, UniProt P11229).
T2 sequence (P11229 whole entry): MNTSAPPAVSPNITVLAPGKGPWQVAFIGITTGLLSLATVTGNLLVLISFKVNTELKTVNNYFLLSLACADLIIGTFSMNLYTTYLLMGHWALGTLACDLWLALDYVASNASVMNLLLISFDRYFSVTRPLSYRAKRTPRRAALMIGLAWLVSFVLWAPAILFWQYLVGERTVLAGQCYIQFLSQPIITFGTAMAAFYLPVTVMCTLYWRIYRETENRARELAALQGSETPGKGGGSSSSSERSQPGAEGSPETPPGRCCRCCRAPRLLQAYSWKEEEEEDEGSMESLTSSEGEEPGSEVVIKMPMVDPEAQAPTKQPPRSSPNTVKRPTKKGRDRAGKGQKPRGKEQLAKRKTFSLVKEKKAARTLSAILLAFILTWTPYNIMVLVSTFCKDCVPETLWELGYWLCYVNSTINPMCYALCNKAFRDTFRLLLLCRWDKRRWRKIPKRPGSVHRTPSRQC
Kind of test: Displacement of [3H]NMS from human muscarinic M1 receptor expressed in CHO cells by liquid scintillation counter. The test is classed as cell-based.

Test [7] addresses T3, Muscarinic acetylcholine receptor M2 (Homo sapiens, UniProt P08172).
T3 sequence (P08172 whole entry): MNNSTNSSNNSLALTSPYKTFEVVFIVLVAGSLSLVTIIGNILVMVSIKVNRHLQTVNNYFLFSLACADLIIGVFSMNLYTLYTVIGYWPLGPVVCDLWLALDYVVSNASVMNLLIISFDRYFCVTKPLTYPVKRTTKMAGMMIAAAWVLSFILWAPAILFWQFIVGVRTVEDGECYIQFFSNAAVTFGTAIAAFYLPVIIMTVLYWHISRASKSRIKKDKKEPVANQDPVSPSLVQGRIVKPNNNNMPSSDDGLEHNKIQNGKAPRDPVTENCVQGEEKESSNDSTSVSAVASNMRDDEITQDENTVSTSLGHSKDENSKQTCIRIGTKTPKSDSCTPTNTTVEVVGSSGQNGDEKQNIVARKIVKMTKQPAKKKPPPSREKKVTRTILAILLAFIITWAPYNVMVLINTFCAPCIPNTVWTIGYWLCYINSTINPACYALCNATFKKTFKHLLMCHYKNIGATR
Kind of test: Displacement of [3H]NMS from human muscarinic M2 receptor expressed in CHO cells by liquid scintillation counter. The test is classed as cell-based. The method, boiled down:
as §1

A short description of test [8]: Agonist activity at muscarinic M2 receptor in guinea pig atrium assessed as effect on inotropic activity. The test is classed as functional, Cavia porcellus, Cardiac atrium. The method, boiled down: as §3
For test [9], the species on record is Cavia porcellus. Kind of test: Intrinsic activity at muscarinic M3 receptor in guinea pig ileum assessed as effect on tissue tension changes relative to control. Type of test: tissue-based. The method in brief: as §2
Test [10] has as its target T4, Muscarinic acetylcholine receptor M5 (Homo sapiens, UniProt P08912).
T4 sequence (P08912 whole entry): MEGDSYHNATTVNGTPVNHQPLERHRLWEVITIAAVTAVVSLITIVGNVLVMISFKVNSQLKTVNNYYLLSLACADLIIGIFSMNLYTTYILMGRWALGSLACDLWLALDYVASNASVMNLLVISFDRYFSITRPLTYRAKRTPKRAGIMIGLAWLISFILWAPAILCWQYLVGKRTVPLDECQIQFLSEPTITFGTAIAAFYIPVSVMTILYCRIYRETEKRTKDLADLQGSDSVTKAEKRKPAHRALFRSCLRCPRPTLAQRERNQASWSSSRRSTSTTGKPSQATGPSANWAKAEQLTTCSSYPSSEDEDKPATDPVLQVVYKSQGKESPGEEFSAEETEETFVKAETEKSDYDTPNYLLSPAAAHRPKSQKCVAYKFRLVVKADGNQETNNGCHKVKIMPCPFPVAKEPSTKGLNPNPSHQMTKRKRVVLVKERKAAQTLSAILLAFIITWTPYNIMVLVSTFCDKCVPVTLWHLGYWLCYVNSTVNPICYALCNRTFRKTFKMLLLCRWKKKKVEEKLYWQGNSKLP
Kind of test: Displacement of [3H]NMS from human muscarinic M5 receptor expressed in CHO cells by liquid scintillation counter. The test is classed as cell-based. The method, boiled down:
as §1

A short description of test [11]: Antagonist activity at muscarinic M1/M4 receptor in guinea pig lung assessed as effect on tissue contraction. Type of test: functional, Cavia porcellus.
For test [12], the species on record is Oryctolagus cuniculus. Kind of test: Intrinsic activity at muscarinic M1/M4 receptor in New Zealanda white rabbit vas deferens assessed as effect on isometric tissue contraction relative to control. Type of test: tissue-based. The method, boiled down: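 Vas deferens in solution with 10^-6 M yohimbine and 10^-8 M tripitramine at 30 °C, field-stimulated (0.1 ms, 2 Hz, 10-15 V). Contractions recorded isometrically after 1 h equilibration. A cumulative McN-A-343 reference curve was built, then cumulative curves to the test agonist. Responses are expressed as % of the control curve's maximum. Parallel reference-only tissues served as sensitivity checks.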

The species named for test [13] is Cavia porcellus. Kind of test: Intrinsic activity at muscarinic M1/M4 receptor in guinea pig lung assessed as effect on tissue contraction relative to control.

Muscarinic acetylcholine receptor M3, sequence (P20309 whole entry): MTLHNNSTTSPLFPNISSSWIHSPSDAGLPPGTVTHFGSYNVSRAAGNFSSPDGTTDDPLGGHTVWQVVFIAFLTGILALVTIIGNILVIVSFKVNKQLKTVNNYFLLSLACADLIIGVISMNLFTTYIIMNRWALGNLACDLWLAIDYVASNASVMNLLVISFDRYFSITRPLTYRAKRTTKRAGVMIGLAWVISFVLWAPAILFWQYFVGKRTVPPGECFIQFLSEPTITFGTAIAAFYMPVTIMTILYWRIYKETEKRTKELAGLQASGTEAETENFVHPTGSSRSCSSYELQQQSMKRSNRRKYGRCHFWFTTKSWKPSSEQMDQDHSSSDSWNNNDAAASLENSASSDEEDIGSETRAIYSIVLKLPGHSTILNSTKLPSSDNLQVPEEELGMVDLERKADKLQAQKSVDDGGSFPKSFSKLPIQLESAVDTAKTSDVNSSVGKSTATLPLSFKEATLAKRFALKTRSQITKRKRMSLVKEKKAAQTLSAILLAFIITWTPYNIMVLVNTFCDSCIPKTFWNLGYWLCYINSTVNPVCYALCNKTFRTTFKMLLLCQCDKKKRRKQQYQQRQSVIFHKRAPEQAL

On to `Cc1ccc([C@H]2CCCN2C)o1`, for which the Ki is 58.9 µM in test [1]; 28.8 µM in [2]; 44.7 µM in [6]; 19.5 µM in [7]; 31.6 µM in test [10]. In addition, the negative-log Kb (pKb) in [3] and in [11] was less than 5 each time. Moreover, the pD2 in test [4] was 4.93; in test [8], 6.4. Besides, the Intrinsic activity in test [5] is 0.32; in [9], 0.22.
`c1coc([C@H]2CCCN2)c1`: the Ki in [1] is 89.1 µM; in test [2] it was 25.1 µM; in test [6], 46.8 µM; in [7] it was 77.6 µM; in [10], 31.6 µM.
On to `C[N+]1(C)CCC[C@@H]1c1ccco1.[I-]`, for which the Intrinsic activity stood at 0.28 in test [12], 0.4 in test [5] and 0.25 in test [9]. Besides, the Ki in test [1] is 28.2 µM; in [2] it was 17.8 µM; in test [6], 51.3 µM; in test [7], 14.1 µM; in test [10], 23.4 µM. Further, the values for the pD2 in test [4], in [8] and in test [11] were 5.37, 6.49 and less than 5, respectively.
In the case of `c1coc([C@@H]2CCCN2)c1`, the Ki is 102 µM in test [1]; 43.7 µM in test [2]; 63.1 µM in test [6]; 107 µM in [7]; 47.9 µM in [10].
`C[N+]1(C)CCCC1c1ccco1.[I-]` (racemic): the Intrinsic activity in [12] was determined as 0.26; in test [5], 0.38; in [9] it was 0.19. The Ki was 6.46 µM in test [1]; 2.75 µM in [2]; 5.25 µM in test [6]; 3.72 µM in [7]; 3.16 µM in test [10]. Further, the pD2 in test [4] is listed as 5.65; in test [8] it was 6.65; in test [11] it was less than 5.
Turning to `C[N+](C)(C)CCOC(N)=O.[Cl-]` [CARBACHOL], the Intrinsic activity in test [13], in test [5] and in [9] was 1 in each case.
For `Cc1ccc(C2CCC[N+]2(C)C)o1.[I-]` (racemic), the Ki in [1] was 4.37 µM; in test [2], 6.92 µM; in test [6], 7.41 µM; in test [7] it was 1.91 µM; in [10], 4.68 µM. For the same compound, the pD2 turned out to be 7.25 in test [4] and 7.55 in test [8]. Further, the Intrinsic activity was 0.33 in test [5] and 0.28 in test [9]. Further, the pKb in test [11] is less than 5.
As to `Cc1ccc(C2CCCN2)o1` (racemic), the Ki in test [1] was 51.3 µM; in test [2], 18.2 µM; in test [6] it was 38 µM; in test [7] it was 4.27 µM; in test [10] it was 19.1 µM. Also, the figures for the pD2 in test [4] and in test [8] were 5.57 and 6.66, respectively. Further, the Intrinsic activity is 1 in [5] and 0.97 in test [9]. Further, the pKb in test [11] is given as 5.51.
Consider `CN1CCC[C@@H]1c1ccco1`, for which the Intrinsic activity in test [12] turned out to be 0.47; in test [5], 0.45; in test [9], 0.31. Moreover, the Ki is 79.4 µM in test [1]; 81.3 µM in test [2]; 77.6 µM in test [6]; 47.9 µM in test [7]; 75.9 µM in test [10]. Moreover, the pD2 in test [4] is given as 5.65; in test [8], 7.38. The pKb in [11] is less than 5.
Take `c1coc(C2CCCN2)c1` (racemic): the Ki in test [1] was 87.1 µM; in [2] it was 11.5 µM; in test [6], 178 µM; in test [7], 29.5 µM; in test [10], 16.6 µM.
As to `Cc1ccc([C@@H]2CCCN2)o1`, the Ki was 209 µM in [1]; 148 µM in test [2]; 155 µM in test [6]; 28.8 µM in [7]; 138 µM in test [10]. The negative-log Kb (pKb) in [3] is recorded as less than 5; in [11], 5. Besides, the pD2 in [4] amounted to 5; in test [8], 6.1. For the same compound, the results for the Intrinsic activity in test [5] and in test [9] were 0.6 and 1, respectively.
With `Cc1ccc(C[N+](C)(C)C)o1`, the Ki was 6.31 µM in test [1]; 6.17 µM in test [2]; 7.94 µM in [6]; 0.955 µM in test [7]; 6.92 µM in test [10].
For `C[N+](C)(C)CC#CCOC(=O)Nc1cccc(Cl)c1`, the Intrinsic activity in [12] stood at 1. The Ki in test [1] is 9.12 µM; in test [2], 2.4 µM; in [6], 1.95 µM; in test [7] it was 3.24 µM; in [10], 3.8 µM.
Regarding `C[N+]1(C)CCC[C@H]1c1ccco1.[I-]`, the Intrinsic activity came to 0.21 in [12], 0.3 in test [5] and 0.41 in test [9]. For the same compound, the Ki was 21.4 µM in test [1]; 21.4 µM in test [2]; 30.9 µM in test [6]; 7.41 µM in test [7]; 20.9 µM in test [10]. Besides, the pD2 in test [4] is given as 5.77; in test [8], 7.19. Besides, the pKb in test [11] was less than 5.
